Experimental data gathered from unrelated publications.
Lines come from different studies, so protocols differ.
Target: Serine/threonine-protein kinase pim-1 (PIM1, Homo sapiens, UniProt P11309)

| Compound | assay | conditions | measurement | value |
| --- | --- | --- | --- | --- |
| O=S(=O)(Nc1cc(Sc2ncn[nH]2)c(O)c2ccccc12)c1ccc(-c2ccccc2)cc1 | enzyme activity, inhibitor | 1 µM | remaining activity | ≥ 75% |
| CCN(CC)CCNC(=O)c1c(C)[nH]c(/C=C2\C(=O)Nc3ccc(F)cc32)c1C | cell-free assay | 0.5 µM | remaining signal | 94.4% |
| CN(C)C1CCN(CC#Cc2nn(C3CCCC3)c3nc(NCc4ccccc4)ncc23)C1 (stereo not shown) | enzyme activity, inhibitor, FRET | 0.1 µM | inhibition | 1% |
| CC(C)(C)c1nc(-c2cccc(NS(=O)(=O)c3c(F)cccc3F)c2F)c(-c2ccnc(N)n2)s1 | enzyme activity, inhibitor, radiometric | 1 µM | remaining activity | 109% |
| Cn1c2c(c3ccc(Cl)c(Cl)c31)C(C#N)C1(CCNCC1)NC2=O (racemic) | thermal stability, DSF | 10 µM | ΔTm | > 8 °C |
| Oc1cccc(-c2nc(N3CCOCC3)c3oc4ncccc4c3n2)c1 | enzyme activity, inhibitor | 10 µM | remaining activity | 72% |
| O=C(N[C@H]1CCCCC/C=C\C2C[C@@]2(C(=O)O)NC(=O)[C@@H]2C[C@@H](Oc3ccncc3)CN2C1=O)OC1CCCC1 (stereo partly shown) | binding, competition with immobilised ligand | 1 µM | remaining binding | 100% |
| Cc1ccc(C(=O)Nc2ccc(CN3CCN(C)CC3)c(C(F)(F)F)c2)cc1C#Cc1cnc2cccnn12 | enzyme activity, inhibitor | 23.5 nM | remaining activity | 100% |
| CC(C)(C)C(=O)c1sc(NC2CCCCC2)nc1N | enzyme activity, inhibitor | 10 µM | remaining activity | 90% |
| COc1cc(Nc2c(C#N)cnc3cc(OCCCN4CCN(C)CC4)c(OC)cc23)c(Cl)cc1Cl | cell-free assay | 0.5 µM | remaining signal | 99.2% |
| COc1cc2ncnc(Nc3ccc(Oc4ccccc4)cc3C)c2cc1OC | enzyme activity, inhibitor | 1 µM | inhibition | -4% |
| CS(=O)(=O)N1CCCC(NC(=O)[C@H](CCC2CCCCC2)NC(=O)c2ccc(CNc3ncnc4c3nnn4-c3ccccc3)cc2)C1 (stereo partly shown) | cell-free assay, competition with immobilised ligand | 0.1 µM | remaining binding | 95% |
| N#CCCc1ccc2c(c1)-c1[nH]c3ccc([N+](=O)[O-])cc3c1CC(=O)N2 | cell-free assay | 0.5 µM | remaining signal | 93.6% |
| Cc1cc(NC(=O)c2cccc3cc(-c4cccc5[nH]nc(N)c45)ccc23)ccc1F | enzyme activity, inhibitor | 0.1 µM | activity vs control | 108% |
| FC(F)(F)Oc1cccc(-c2cnc3ccc(-c4ccncc4)nn23)c1 | enzyme activity, inhibitor, radiometric | 1 µM | activity vs control | 59% |
| CCCOc1ccc(OC)c(F)c1C(=O)c1ccc(C(=O)N[C@@H]2CNC[C@H]2NC(=O)c2ccc3[nH]ncc3c2)cc1 | enzyme activity, inhibitor | 10 µM | remaining activity | 40% |
| CNC(=O)c1cc(Oc2ccc(NC(=O)Nc3ccc(Cl)c(C(F)(F)F)c3)cc2)ccn1 | enzyme activity, inhibitor | 0.3 µM | inhibition | -2% |

| Compound | assay | conditions | measurement | value |
| --- | --- | --- | --- | --- |
| CCCS(=O)(=O)Nc1ccc(F)c(C(=O)c2c[nH]c3ncc(-c4ccc(Cl)cc4)cc23)c1F | enzyme activity, inhibitor | 1 µM | inhibition | < 10% |
| O=C(Nc1cnn(-c2csc(C(=O)NC3COC3)c2)c1)Nc1c(F)cccc1Cl | enzyme activity, inhibitor | 5 µM | remaining activity | 73.3% |
| COc1cc(Nc2cnc(C#N)c(O[C@H](C)CN(C)C)n2)ncc1-c1cnn(C)c1 | enzyme activity, inhibitor, radiometric | 1 µM | remaining activity | 72% |
| Cc1ccc(NC(=O)c2ccc(C)c(C(F)(F)F)c2)cc1C#Cc1nn(C2CCC(O)CC2)c2ncnc(N)c12 (stereo not shown) | cell-free assay | 10 µM | remaining signal | 99% |
| CN1CC(Oc2cnc(C#N)cc2-c2ccn3nc(NC(=O)C4CC4)cc3c2)C1 | enzyme activity, inhibitor | 1 µM | inhibition | -7% |
| C[C@H](NC(=O)c1cnc2n1[C@](C)(Cc1ccc(C#N)cc1)C(=O)N2c1cc(Cl)c(F)c(Cl)c1)C(=O)NC1(c2ccccn2)CC1 | cell-free assay, competition with immobilised ligand | 1 µM | remaining binding | 100% |
| Nc1ncnc2c1ncn2[C@@H]1O[C@H](COP(=O)(O)OP(=O)(O)OP(=O)(O)O)[C@@H](O)[C@H]1O | enzyme activity, substrate, radiometric |  | Km | 48 µM |
| Cn1cc(Cl)c2c(Oc3c(F)cc(Nc4cc(Cl)nc(N)n4)cc3F)ccnc21 | cell-free assay, competition with immobilised ligand | 0.1 µM | remaining binding | 100% |
| CCN1/C(=C/C(C)=O)Sc2ccc(OC)cc21 | cell-free assay | 0.5 µM | remaining signal | 17.9% |
| O=C(N1CCS(=O)(=O)CC1)N1C[C@H](c2ccc(OC(F)(F)F)cc2)C[C@H](c2nc(C3CC3)no2)C1 | cell-free assay, competition with immobilised ligand | 1 µM | remaining binding | 100% |
| Cc1ccc(Nc2nccc(N(C)c3ccc4c(C)n(C)nc4c3)n2)cc1S(N)(=O)=O | enzyme activity, inhibitor | 10 µM | inhibition | 7% |
| O=C(NCCCC1CCCCC1)c1ccc(CNC(=O)c2cnn(-c3ccccc3)c2C(F)(F)F)cc1 | cell-free assay, competition with immobilised ligand | 0.1 µM | remaining binding | 100% |
| FC(F)c1nc2ccccc2n1-c1nc(N2CCOCC2)nc(N2CCOCC2)n1 | enzyme activity, inhibitor | 10 µM | remaining activity | 97% |
| Nc1c(C(=O)NCc2ccc(C(=O)NCCCC3CCCCC3)cc2)cnn1-c1ccccc1 | cell-free assay, competition with immobilised ligand | 0.1 µM | remaining binding | 93% |
| O=C(CSc1nc2nccnc2c(=O)n1CCc1ccccc1)Nc1nccs1 | enzyme activity, inhibitor | 10 µM | inhibition | 5% |
| CSc1cccnc1N1CCN(Cc2nc3ccccc3[nH]2)CC1 | cell-free assay, competition with immobilised ligand | 1 µM | remaining binding | 100% |
| Cc1ccc(C(=O)NCc2ccsc2)cc1C#Cc1cn(C(C)C)c2ncnc(N)c12 | enzyme activity, inhibitor | 1 µM | activity vs control | 100% |
